Results on 14 compounds are retold here after ChEMBL document CHEMBL1158972, “New cytotoxic beta-carboline alkaloids from the marine bryozoan, Cribricellina cribraria” (J Nat Prod, 1991).

Converted amounts (≈) assume the structure as drawn. The source made the active and inactive calls. The rule behind the calls is not given here. Some results are limits rather than exact numbers.

Data set [1] is described as follows: Cytotoxicity against african green monkey BSC1 cells at 20 ug/disk. The settings on record: chlorocebus aethiops, bsc-1. Format: cell-based. In outline:
(§1)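 Cytotoxic zone around the disc on a BSC monolayer (ATCC CCL 26), scored as excess radius beyond the disc edge: 2+ = 2-4 mm, 3+ = 4-6 mm, ww = zone over the whole well.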

A further data set concerns Bacillus subtilis. Put plainly: Antimicrobial activity against Bacillus subtilis assessed per disk. Format: functional.
A further data set has as its system Candida albicans. Kind of data set: Antimicrobial activity against Candida albicans assessed per disk. Format: functional.
In data set [2] the test system is Human alphaherpesvirus 1. Put plainly: Antiviral activity against Herpes simplex virus (type 1 / strain F) ATCC VR 733 in african green monkey BSC1 cells assessed as excess radius from disk edge at 20 ug/disk. Type of data set: functional, organism-based. The note with it: BSC-1. Put shortly:
(§2)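 Disc assay of herpes simplex type I (strain F, ATCC VR 733) on a BSC cell line (ATCC CCL 26). The antiviral zone is scored as excess radius from the disc edge: 2+ = 2-4 mm, 3+ = 4-6 mm, ww = zone over the whole well.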

Data set [3] relates to Amorphotheca resinae. Kind of data set: Antimicrobial activity against Cladosporium resinae assessed per disk. Format: functional.
For the next data set, the system named is P388. Put plainly: Cytotoxicity against mouse P388 cells. Type of data set: functional, cell-based. In outline:
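P-388 leukemia line (ATCC CCL 46). The value is the sample concentration, in ng/ml, that reduces cell growth by 50%.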

Data set [4] concerns Poliovirus 1. Put plainly: Antiviral activity against Polio virus 1 Pfizer vaccine in african green monkey BSC1 cells assessed as excess radius from disk edge at 20 ug/disk. Format: functional, organism-based. The note with it: BSC-1. Put shortly: (§3)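 Disc assay on BSC cell monolayers (ATCC CCL 26) infected with the Pfizer vaccine strain of poliovirus, with the virus grown on BSC cells. Scored by the radius of the antiviral/cytotoxic zone beyond the disc edge: 2+ = 2-4 mm, 3+ = 4-6 mm, ww = zone over the whole well.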

Data set [5] concerns Trichophyton mentagrophytes. Put plainly: Antimicrobial activity against Trichophyton mentagrophytes assessed per disk. Format: functional.
The subject of the next data set is Pseudomonas aeruginosa. Kind of data set: Antimicrobial activity against Pseudomonas aeruginosa assessed per disk. Format: functional.
The next data set deals with Escherichia coli. Put plainly: Antimicrobial activity against Escherichia coli assessed per disk. Format: functional.
Data set [6] in a line: Cytotoxicity against african green monkey BSC1 cells at 0.4 ug/disk. The note with it: chlorocebus aethiops, bsc-1. Type of data set: cell-based. In outline: as §1
Data set [7] in a line: Cytotoxicity against african green monkey BSC1 cells at 0.5 ug/disk. Format: cell-based. The settings on record: chlorocebus aethiops, bsc-1. Put shortly:
as §1

A short description of data set [8]: Cytotoxicity against african green monkey BSC1 cells at 2 ug/disk. Format: cell-based. The note with it: chlorocebus aethiops, bsc-1. In outline:
as §1

Data set [9] has as its system Human alphaherpesvirus 1. Put plainly: Antiviral activity against Herpes simplex virus (type 1 / strain F) ATCC VR 733 in african green monkey BSC1 cells assessed as excess radius from disk edge at 0.4 ug/disk. Format: functional, organism-based. The settings on record: BSC-1. In outline:
as §2

Data set [10] has as its system Human alphaherpesvirus 1. Kind of data set: Antiviral activity against Herpes simplex virus (type 1 / strain F) ATCC VR 733 in african green monkey BSC1 cells assessed as excess radius from disk edge at 0.5 ug/disk. Type of data set: functional, BSC-1. The note with it: Human alphaherpesvirus 1, Strain F ATCC VR 733; read-out: IZ. Put shortly: as §2
For data set [11], the system named is Human alphaherpesvirus 1. Kind of data set: Antiviral activity against Herpes simplex virus (type 1 / strain F) ATCC VR 733 in african green monkey BSC1 cells assessed as excess radius from disk edge at 2 ug/disk. The note with it: Human alphaherpesvirus 1, Strain F ATCC VR 733; read-out: IZ. Type of data set: functional, BSC-1. In outline:
as §2

The test system of data set [12] is Poliovirus 1. Kind of data set: Antiviral activity against Polio virus 1 Pfizer vaccine in african green monkey BSC1 cells assessed as excess radius from disk edge at 0.4 ug/disk. Type of data set: functional, organism-based. The settings on record: BSC-1. Put shortly: as §3
The test system of data set [13] is Poliovirus 1. Kind of data set: Antiviral activity against Polio virus 1 Pfizer vaccine in african green monkey BSC1 cells assessed as excess radius from disk edge at 0.5 ug/disk. Type of data set: functional, BSC-1. The settings on record: Enterovirus C; read-out: IZ. Put shortly:
as §3

Data set [14] has as its system Trichophyton mentagrophytes. Put plainly: Antimicrobial activity against Trichophyton mentagrophytes at 100 units. Type of data set: functional, organism-based.
In data set [15] the test system is Amorphotheca resinae. Kind of data set: Antimicrobial activity against Cladosporium resinae at 100 units. Type of data set: functional, organism-based.

As a reminder, the IC50 is the concentration needed to halve the response being measured. `Cc1nccc2c1[nH]c1ccccc12` [HARMAN]: in data set [1], the “inhibition zone (IZ)” value is listed as “Not Active”. The MIC is 7.5 µg with Bacillus subtilis; 1.9 µg in the data set with Candida albicans; 15 µg with Amorphotheca resinae [3]; 3.7 µg in [5]; above 60 µg against Pseudomonas aeruginosa; 60 µg with Escherichia coli. Moreover, the “inhibition zone (IZ)” value with Human alphaherpesvirus 1 [2] and in the data set with Poliovirus 1 [4] was “inactive” in each case. Besides, the IC50 in the data set with P388 was determined as 25 µg/mL (≈ 137 µM).

As to `COC(=O)C1Cc2c([nH]c3ccccc23)C(C)N1` (configuration not stated), the “inhibition zone (IZ)” value in data set [1] was “Not Active”. The MIC against Bacillus subtilis is above 60 µg; in the data set with Candida albicans, 7.5 µg; against Amorphotheca resinae [3], above 60 µg; in data set [5], above 60 µg; against Pseudomonas aeruginosa, above 60 µg; against Escherichia coli it was above 60 µg. Also, the “inhibition zone (IZ)” value in the data set with Human alphaherpesvirus 1 [2] and in the data set with Poliovirus 1 [4] was “inactive” in each case. Further, inhibition in the data set with P388 was half-maximal at 120 µg/mL (≈ 491 µM) (IC50).

As to `CCc1ncc(S(C)(=O)=O)c2c1[nH]c1ccccc12`, the “inhibition zone (IZ)” value in [1] is given as “Not Active”. The MIC in the data set on Bacillus subtilis is 30 µg; against Candida albicans it was above 60 µg; in the data set on Amorphotheca resinae [3], above 60 µg; in data set [5], 30 µg; in the data set on Pseudomonas aeruginosa it was above 60 µg; in the data set with Escherichia coli it was above 60 µg. Further, the “inhibition zone (IZ)” value with Human alphaherpesvirus 1 [2] was “inactive”. Moreover, in the data set with P388, the IC50 is above 12.5 µg/mL.

Turning to `c1ccc2c(c1)[nH]c1cnccc12` [NORHARMANE], in data set [1], the “inhibition zone (IZ)” value is “Not Active”. For the same compound, the MIC was 7.5 µg in the data set on Bacillus subtilis; 1.9 µg against Candida albicans; 15 µg with Amorphotheca resinae [3]; 0.9 µg in data set [5]; above 60 µg in the data set on Pseudomonas aeruginosa; 3.7 µg with Escherichia coli. Besides, the “inhibition zone (IZ)” value in the data set on Human alphaherpesvirus 1 [2] and in the data set on Poliovirus 1 [4] was “inactive” each time. In the data set with P388, this compound yielded an IC50 of 25 µg/mL (≈ 149 µM).

For the compound `C=Cc1nccc2c1[nH]c1ccccc12`, the MIC was 1.9 µg against Bacillus subtilis; 1.9 µg against Candida albicans; 0.9 µg in the data set on Amorphotheca resinae [3]; 0.1 µg in data set [5]; above 60 µg in the data set on Pseudomonas aeruginosa; 30 µg in the data set with Escherichia coli. The same compound came in with an IC50 in the data set with P388 of 0.1 µg/mL (≈ 0.515 µM). The results for the “inhibition zone (IZ)” value in data set [6], in data set [7] and in [8] were “Not Active”, 2 mm and “Active”, respectively. In the data set with Human alphaherpesvirus 1 [9], the “inhibition zone (IZ)” value is “inactive”. For the same compound, in the data set with Human alphaherpesvirus 1 [10], the zone of inhibition at 0.5 µg/disc came to 1 mm.

As for `C=Cc1nccc2c1[nH]c1c(OC)cccc12`, the MIC with Bacillus subtilis was 7.5 µg; against Candida albicans, 7.5 µg; in the data set on Amorphotheca resinae [3] it was 15 µg; in [5] it was 0.45 µg; against Pseudomonas aeruginosa, above 60 µg; in the data set on Escherichia coli, above 60 µg. This compound also had a half-maximal inhibitory concentration (IC50) in the data set on P388 of 0.1 µg/mL (≈ 0.446 µM). In addition, the “inhibition zone (IZ)” value was “Not Active” in data set [6], 1 mm in [7] and 2 mm in data set [8]. The zone of inhibition at 2 µg/disc in the data set on Human alphaherpesvirus 1 [11] was 1 mm. Also, the “inhibition zone (IZ)” value with Human alphaherpesvirus 1 [9] was “inactive”. The zone of inhibition at 0.5 µg/disc with Human alphaherpesvirus 1 [10] amounted to 1 mm.

For `CC(C)c1nccc2c1[nH]c1ccccc12`, the “inhibition zone (IZ)” value in [1] was “Not Active”. In addition, the MIC was 7.5 µg against Bacillus subtilis; 1.9 µg in the data set with Candida albicans; 15 µg against Amorphotheca resinae [3]; 0.45 µg in data set [5]; above 60 µg with Pseudomonas aeruginosa; above 120 µg against Escherichia coli. Besides, in the data set with Human alphaherpesvirus 1 [2], the “inhibition zone (IZ)” value was “inactive”. Further, the IC50 in the data set on P388 was 13 µg/mL (≈ 61.8 µM).

`CC1NC(C(=O)O)Cc2c1[nH]c1ccccc21` (configuration not stated): the “inhibition zone (IZ)” value in data set [1] is “Not Active”. Besides, the MIC (against Bacillus subtilis; with Candida albicans; against Amorphotheca resinae [3]; in [5]; in the data set on Pseudomonas aeruginosa; against Escherichia coli) was above 60 µg each time. In addition, the “inhibition zone (IZ)” value in the data set on Human alphaherpesvirus 1 [2] and in the data set on Poliovirus 1 [4] was “inactive” in each case. Besides, the IC50 with P388 is above 125 µg/mL.

On to `C=Cc1nccc2c1[nH]c1c(O)cccc12`, for which the “inhibition zone (IZ)” value in the data set on Poliovirus 1 [12] and in the data set on Human alphaherpesvirus 1 [9] was “inactive” throughout. Also, the MIC was 7.5 µg in the data set on Bacillus subtilis; 15 µg with Candida albicans; 3.7 µg in the data set on Amorphotheca resinae [3]; 0.45 µg in data set [5]; above 60 µg with Pseudomonas aeruginosa; above 60 µg in the data set on Escherichia coli. For the same compound, the zone of inhibition at 0.5 µg/disc in the data set on Poliovirus 1 [13] and in the data set with Human alphaherpesvirus 1 [10] was 1 mm each time. The “inhibition zone (IZ)” value in data set [6] is on record as “Not Active”; in data set [7], 2 mm; in data set [8], “Active”.

Regarding `CCc1nccc2c1[nH]c1ccccc12`, the “inhibition zone (IZ)” value in [1] was “Not Active”. In addition, the MIC against Bacillus subtilis was 7.5 µg; in the data set on Candida albicans, 1.9 µg; against Amorphotheca resinae [3] it was 30 µg; in data set [5] it was 1.9 µg; against Pseudomonas aeruginosa, above 60 µg; against Escherichia coli, above 120 µg. Besides, the “inhibition zone (IZ)” value with Human alphaherpesvirus 1 [2] and in the data set on Poliovirus 1 [4] was “inactive” throughout. For the same compound, the IC50 with P388 is 25 µg/mL (≈ 127 µM).

For the compound `CCc1nccc2c1[nH]c1c(O)cccc12`, the “inhibition zone (IZ)” value in [1] is “Not Active”. Further, the MIC is 30 µg in the data set on Bacillus subtilis; 30 µg with Candida albicans; above 60 µg in the data set on Amorphotheca resinae [3]; 30 µg in data set [5]; above 60 µg against Pseudomonas aeruginosa; 30 µg against Escherichia coli. Further, the “inhibition zone (IZ)” value in the data set on Human alphaherpesvirus 1 [2] and in the data set with Poliovirus 1 [4] was “inactive” throughout. In the data set on P388, this compound returned an IC50 above 12.5 µg/mL.

With `CCc1nccc2c1[nH]c1c(OC)cccc12`, in [1], the “inhibition zone (IZ)” value is on record as “Not Active”. Also, the MIC against Bacillus subtilis was above 60 µg; against Candida albicans, 7.5 µg; in the data set with Amorphotheca resinae [3] it was above 60 µg; in [5], 7.5 µg; in the data set with Pseudomonas aeruginosa, above 60 µg; against Escherichia coli, above 60 µg. Besides, the “inhibition zone (IZ)” value in the data set with Human alphaherpesvirus 1 [2] and in the data set on Poliovirus 1 [4] was “inactive” in each case. This compound gave an IC50 with P388 above 12.5 µg/mL.

As for `CCCc1nccc2c1[nH]c1ccccc12`, the “inhibition zone (IZ)” value in [1] is listed as “Not Active”. Also, the MIC against Bacillus subtilis was above 120 µg; in the data set with Candida albicans, above 120 µg; in the data set on Amorphotheca resinae [3] it was above 120 µg; in data set [5], 15 µg; against Pseudomonas aeruginosa, above 60 µg; in the data set on Escherichia coli, above 120 µg. In addition, the “inhibition zone (IZ)” value with Human alphaherpesvirus 1 [2] was “inactive”. The IC50 in the data set on P388 was 25 µg/mL (≈ 119 µM).

With NYSTATIN, the results for the inhibition zone (IZ) (in data set [14]; in the data set on Amorphotheca resinae [15]) were 4 mm and 12 mm, respectively.
